# Shown are actives, neighbours in structure and some others; about 2.3% of the full set was active somewhere.
# V1R ag counter = activates human V1a receptor in oxytocin agonist counter-screen. P37288. CHO-V1R cells, Fluo-8 calcium fluorescence, agonist mode; 0% DMSO, 100% 3 nM vasopressin. activation, % at 3 µM. hit rate 0.25% among 320,000. AID 2797;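 active = activation above the mean activation of all tested compounds plus 3 SD, per screening run, cut at about 20% in these data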;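 note: signal is peak over basal fluorescence ratio across a 100 second FLIPR read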
# OXTR agonist = human OXTR agonism | P30559 | AID 2435 | hit rate 0.32% among 320,000 | CHO-OTR cells, Fluo-8 calcium fluorescence; normalized: DMSO 0%, oxytocin 100% | activation, % at 3 µM;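 active = activation above the mean of all tested compounds plus 3 SD, cutoff set per screening run, cut at about 20% in these data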;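 note: peak over basal fluorescence ratio from a 100 s FLIPR kinetic read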
# Target sequence (P30559 whole entry, looked up): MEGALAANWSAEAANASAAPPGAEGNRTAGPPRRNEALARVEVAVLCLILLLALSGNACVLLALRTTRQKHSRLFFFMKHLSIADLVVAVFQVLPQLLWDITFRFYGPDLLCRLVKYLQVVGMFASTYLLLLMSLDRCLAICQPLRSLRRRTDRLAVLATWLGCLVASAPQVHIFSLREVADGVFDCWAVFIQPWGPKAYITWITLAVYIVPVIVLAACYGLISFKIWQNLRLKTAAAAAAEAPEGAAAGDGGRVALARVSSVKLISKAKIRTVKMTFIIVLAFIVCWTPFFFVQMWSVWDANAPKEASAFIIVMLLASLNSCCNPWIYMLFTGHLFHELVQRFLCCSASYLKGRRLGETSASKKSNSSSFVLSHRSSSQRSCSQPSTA
# OXTR potentiator = human OXTR potentiation | hit rate 0.061% among 320,000 | activation, % at 3 µM | CHO-OTR cells, Fluo-8 calcium fluorescence, potentiator mode; 0% = oxytocin EC15, 100% = EC100 | P30559;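 active = activation above that plate's cutoff, the mean activation of tested compounds plus 3 SD, cut at about 6.6% in these data, passing the limit was not always enough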;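 note: 100% uses oxytocin at 75 nM as the full agonist control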
#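 Dosing: Single dose, 3.0 µM nominal final compound concentration | Material: Human OTR in CHO cells | Technique: Kinetic Fluo-8 calcium fluorescence | Benchmarks: EC15 oxytocin alone as 0%, 75 nM oxytocin as 100% | Probe or stimulus: Oxytocin at about EC15, sub-maximal agonist stimulus | Incubation: Compound 6 min at room temperature before oxytocin, 100 s read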
# TAAR1 antagonist = antagonists of human TAAR1; inhibition, % at 3 µM; hit rate 1.5% among 360,000; Q96RJ0; CHO RD-HGA16 TAAR1, Fluo-8 calcium fluorescence, antagonist; AID 624466;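 active = inhibition above a per-plate cutoff, the mean inhibition of test compounds on that plate plus 3 SD, cut at about 49% in these data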;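 note: 0% = DMSO plus EC80 beta-PEA response and 100% = DMSO alone without agonist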
# Target sequence (Q96RJ0 whole entry, looked up): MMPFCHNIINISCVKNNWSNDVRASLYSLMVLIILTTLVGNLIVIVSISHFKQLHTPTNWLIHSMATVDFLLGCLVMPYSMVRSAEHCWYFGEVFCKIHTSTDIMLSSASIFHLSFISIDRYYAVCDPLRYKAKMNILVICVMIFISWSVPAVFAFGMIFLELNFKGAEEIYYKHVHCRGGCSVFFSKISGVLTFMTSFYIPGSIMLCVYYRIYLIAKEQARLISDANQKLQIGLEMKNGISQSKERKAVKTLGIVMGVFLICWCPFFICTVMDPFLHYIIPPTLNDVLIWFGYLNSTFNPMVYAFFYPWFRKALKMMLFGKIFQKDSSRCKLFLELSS
#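 test system = CHO RD-HGA16 cells bearing hTAAR1 | replication = singlicate | controls = DMSO-only wells and EC80 β-PEA-stimulated wells | reagent = EC80 β-phenethylamine stimulus | read-out basis = percent inhibition of PEA-evoked calcium signal, max/basal emission ratio | schedule = seeding 17-24 h prior, 75-min 37 °C, 30-min RT dye loading | signal = kinetic Fluo-8 calcium fluorescence measurement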
# TAAR1 agonist = human TAAR1 agonism | Q96RJ0 | CHO RD-HGA16 TAAR1, Fluo-8 calcium fluorescence; vehicle wells 0%, saturating PEA agonist 100% | activation, % at 3 µM | hit rate 0.99% among 360,000 | AID 624467;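 active = activation above the mean activation of all test compounds in the run plus 3 SD, cut at about 38% in these data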
#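 Assay system – CHO-derived RD-HGA16 cells with stable Gα16 and human TAAR1 · Compound dosing – one-point dosing at 3 µM (nominal) · Incubation – 17-24 h seeding, 75 min 37 °C dye, 30 min RT · Measured by – kinetic Fluo-8 calcium fluorescence · Control set – DMSO vehicle as 0%, PEA at EC100 as 100% · Repeats – single well for each compound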
# nonsel antag count = nonselective antagonism, TAAR1 counter-screen; shares compounds with TAAR1 antagonist; counterscreen cell line, calcium fluorescence, antagonist mode; inhibition, % at 3 µM; hit rate 77% among 2,400; AID 651780; in the data active = inhibition above about 22%;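 note: CHO-Ga16 host cells stimulated with ATP at an EC80 level; 0% = agonist EC80 plus vehicle and 100% = vehicle without agonist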
# TAAR1 antag conf = confirmation of human TAAR1 antagonists. shares compounds with TAAR1 antagonist. TAAR1-expressing cells, fluorescence antagonist read-out. inhibition, % at 3 µM. hit rate 40% among 2,400; in the data active = inhibition above about 49%;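 note: CHO-Ga16 host cells challenged with agonist PEA near its EC80; 0% = agonist at EC80 plus vehicle and 100% = vehicle with no agonist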
# Ga16 ag counter = nonselective Ga16 agonist in TAAR1 antagonist counter-screen; shares compounds with TAAR1 antagonist; activation, % at 3 µM; hit rate 18% among 2,400; Ga16-expressing cells, calcium fluorescence, agonist counterscreen; in the data active = activation above about 12%;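 note: 0% = vehicle wells and 100% = saturating stimulus response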
# TAAR1 ag counter = counter-screen for human TAAR1 antagonists: TAAR1 agonists | AID 651955 | shares compounds with TAAR1 antagonist | hTAAR1 cell line, fluorescence activation, agonist mode | hit rate 2% among 2,400 | activation, % at 3 µM; in the data active = activation above about 37%;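 note: CHO cells stably expressing TAAR1 with calcium dye readout; 0% = DMSO vehicle and 100% = full agonist response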
# Active calls of the source: *; / = no result shown.
SMILES,V1R ag counter,OXTR agonist,OXTR potentiator,TAAR1 antagonist,TAAR1 agonist,nonsel antag count,TAAR1 antag conf,Ga16 ag counter,TAAR1 ag counter
Cc1cccc(OCCCC(=O)Nc2ccc(S(=O)(=O)Nc3nccs3)cc2)c1C,-1,0,-1,-12,-2,/,/,/,/
CCN=C(Nc1cccc(F)c1)SC1CC(=O)N(c2ccc(OC)cc2)C1=O (centres undefined),2,2,-6,72*,15,34*,55*,7,6
CC(=O)c1cccc(NC(=O)c2cccc3c(-c4cccc(C(N)=O)c4)coc23)c1,/,/,/,85*,13,42*,56*,13*,11
COc1cccc(N2CCN(C(=O)CC(C)(C)CC3=NS(=O)(=O)c4ccccc4N3)CC2)c1,14,12,-14,72*,17,36*,59*,14*,16
COc1ccc(/C=N/NC(=O)c2ccc(COc3cccc4cccnc34)cc2)cc1OC,0,-1,-6,54*,10,27*,44,6,3
Nc1nc2c(C(=O)N3CCCC3)nnn2c2ccccc12,/,/,/,-17,-1,/,/,/,/
CCCCc1c(-c2cccc(F)c2)ncn1CCc1ccccc1OC,/,/,/,34,19,/,/,/,/
COc1c(F)c(F)c(C(=O)Nc2cccc(Cl)c2N2CCOCC2)c(F)c1F,0,-1,-2,72*,23,17,31,6,19
COc1ccc(N(C)S(=O)(=O)c2cccc(C(=O)N3CCN(c4cccc(C)c4C)CC3)c2)cc1,/,/,/,-19,0,/,/,/,/
Cc1ccc(Nc2nc(-c3cccnc3)nc3ccccc23)cc1,-2,-3,-11,56*,-1,17,27,3,-1
COc1ccc(-c2nc(C(=O)NCC3CCCO3)cc3c2[nH]c2ccccc23)cc1 (centres undefined),0,-1,-5,67*,3,25*,43,4,0
COc1ccc(CC(=O)Nc2ccccc2C(=O)N2CCOCC2)cc1OC,1,1,-12,-13,1,/,/,/,/
O=C(Nc1nc2ccccc2c(=O)[nH]1)c1ccccc1SCc1ccccc1,1,0,-9,50*,8,31*,53*,6,7
Cc1ccc(CNC(=O)c2ccc(COc3ccccc3)cc2)cc1,0,0,0,53*,5,14,14,2,2
O=c1[nH]ncc(N/N=C\c2cccnc2)c1Cl,2,1,7,-16,11,/,/,/,/
CCOc1cc(/C=C(/C#N)c2nc3ccccc3[nH]2)ccc1Oc1ccc([N+](=O)[O-])cn1,4,4,-11,65*,15,54*,66*,10,7
C=CC[C@@H](CC(=O)N(CCO)Cc1ccccc1)C(=O)N[C@H](COC(=O)[C@@H](CC=C)Cc1ccc(F)cc1)c1ccccc1,2,2,-9,61*,14,17,25,14*,12
COc1ccc(C(=O)Nc2nc(CC(=O)NCCc3ccccc3OC)cs2)cc1,0,-2,-10,57*,11,27*,44,7,5
COc1ccc(CCNC(=O)C2CC(c3ccccc3F)=NO2)cc1 (centres undefined),1,-1,-11,0,12,/,/,/,/
CSc1ccc(CN(C)C(=O)c2cccc(S(=O)(=O)NCc3ccccc3)c2)cc1,11,9,-11,40,5,/,/,/,/
CCCOc1ccc(C(=O)NNC(=S)NC(C)=O)cc1,-2,-2,-8,-14,13,/,/,/,/
Cc1ccc(CNC(=O)c2cc(-c3ccccc3C)nn2CC2CC(c3cccnc3)=NO2)cc1 (centres undefined),0,-1,-4,64*,12,26*,34,5,10
CCOC(=O)C1=C(COC(=O)/C=C/c2cccc(OC)c2OC)NC(=O)NC1C (centres undefined),5,8,-7,73*,19,25*,52*,12*,20
CCCOC(c1ccccc1)(c1ccccc1)C(Oc1nc(C)cc(C)n1)C(=O)O (centres undefined),-1,-1,-4,-11,30,/,/,/,/
O=c1c2ccc([N+](=O)[O-])cc2ncn1CCOc1ccccc1,0,-1,-6,77*,16,26*,62*,10,9
SMILES,V1R ag counter,OXTR agonist,OXTR potentiator,TAAR1 antagonist,TAAR1 agonist,nonsel antag count,TAAR1 antag conf,Ga16 ag counter,TAAR1 ag counter
COc1cc(-c2[nH]nc3c2C(c2ccoc2)C(C#N)=C(N)O3)cc(OC)c1OC (centres undefined),0,0,-6,74*,27,34*,57*,9,11
CCOC(=O)c1sc(NC(=O)C(CC)OC(=O)C(CC(C)C)NC(=O)c2ccccc2)nc1C (centres undefined),1,0,-11,65*,11,39*,57*,7,4
C[n+]1ccccc1Nc1cc([N+](=O)[O-])ccc1N,3,1,-2,-16,3,/,/,/,/
COc1cccc(C(=O)Nc2c(C(N)=O)oc3ccccc23)c1,1,2,-5,56*,12,24*,41,7,9
O=C(c1nc2ccc(Cl)cn2c1CN1CCC(CO)CC1)N1CCc2ccccc2C1,-1,0,-4,-14,1,/,/,/,/
COc1ccc(Cl)c(-c2cc(C(=O)NCc3ccco3)[nH]n2)c1,/,/,/,-5,1,/,/,/,/
COc1ccc2oc(C(=O)OCC(=O)Nc3ccc(NC(C)=O)cc3)c(C)c2c1,1,3,0,2,1,/,/,/,/
Cc1ccc(NC(=S)N(CCCN2CCCC2)Cc2cccn2Cc2ccc(Cl)cc2)cc1Cl,-1,-1,-4,-39,11,/,/,/,/
CCOC(=O)c1c(C)[nH]c(C(=O)N/N=C\c2ccccc2Cl)c1C,6,3,-11,55*,8,38*,56*,11,10
O=C(CNS(=O)(=O)c1ccccc1)N1CCN(Cc2ccccc2)CC1,1,0,3,-16,2,/,/,/,/
O=C(COC(=O)c1cncc(Br)c1)NCc1ccc2c(c1)OCO2,0,0,-1,-1,-2,/,/,/,/
CCOCCCNC(=O)c1cc(-c2ccc(Br)s2)nc2ccccc12,1,-1,-1,2,0,/,/,/,/
COc1ccc(C2=NOC(Cn3nc(-c4ccccc4)cc3C(=O)NCc3ccco3)C2)cc1 (centres undefined),1,-1,-6,37,7,/,/,/,/

# Screens from PubChem BioAssay.
